From ChEMBL document CHEMBL1148497 (Bioorg Med Chem Lett, 2006)

Columns and labels:
[1] = test system: Mus musculus; assay: Toxicity in BALB/c mouse at 0.5 mg/kg, ip; assay type: organism-based; design: dose 0.5 mg/kg, route intraperitoneal; settings: in vivo
[2] = test system: Mus musculus; assay: Hepatic toxicity in BALB/c mouse at 0.5 mg/kg, ip; assay type: organism-based; design: dose 0.5 mg/kg, route intraperitoneal; settings: in vivo
[3] = test system: HPAC; assay: Cytotoxicity against human HPAC cell line; assay type: functional, cell-based
Summary of the method: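 Human pancreatic ductal carcinoma HPAC cells grown in 1:1 DMEM/Ham's F-12 with 10% FBS at 37 °C, seeded at 2 × 10^3 cells/well. After 24 h, compounds were added from DMSO stocks (final DMSO 0.1%) for 72 h. WST-1 was then added for 3 h at 37 °C and absorbance read at 450 nm.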

With CCC(=C/[C@H](C)C/C=C/C(C)=C/[C@@H](CO)C(=O)[C@@H](C)[C@H](O)[C@@H](C)C/C(C)=C/C(=O)O)/C=C/[C@H]1CC(C)=CC(=O)O1 the Activity [1] was “Non-toxic”, the Activity [2] was “Non-toxic” and the IC50 [3] was 0.309 nM.
